The source made the active and inactive calls. The calls are words filed in the database; no cut-off is given here.

In ChEMBL document CHEMBL4732105, “First orally bioavailable prodrug of proteolysis targeting chimera (PROTAC) degrades cyclin-dependent kinases 2/4/6 in vivo” (Eur J Med Chem, 2021) one finds inhibition and Activity data, which are given here for one compound.

The subject of assay [1] is A-375. Briefly: Inhibition of colony formation in human A-375 cells at 250 to 500 nM measured after 7 days by crystal violet staining based colony formation assay. In kind it is functional, cell-based. The conditions noted are these: dose 250-500 nM, time 7.0 day. The method in brief:
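Colony formation (long-term growth) assay in A375 and B16F10 cells under continuous compound exposure for 7 days, then clonogenic growth quantified. Mean ± SD, n = 3; Student's t-test.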

In assay [2] the target is Protein cereblon/Cyclin-dependent kinase 4 (Mus musculus) (UniProt P30285+Q8C7D2). Briefly: Protac activity at CRBN/CDK4 in mouse B16F10 cells assessed as induction of CDK4 protein degradation at 100 nM for 6 hrsin presence of Ribociclib by Western blot analysis. The class given is cell-based. The conditions noted are these: B16-F10, time 6.0 hrs.
For assay [3], the system named is B16-F10. Put plainly: Induction of apoptosis in mouse B16F10 cells assessed as necrotic cells at 500 nM incubated for 48 hrs by Annexin V-FITC/PI staining based flow cytometry (reference value: 0.21%). The class given is functional.
For assay [4], the system named is B16-F10. Briefly: Induction of cell cycle arrest in mouse B16-F10 cells assessed as accumulation at G2 phase at 25 uM incubated for 48 hrs by propidium iodide staining based flow cytometry (reference value: 18.22%). In kind it is functional.

Protein cereblon/Cyclin-dependent kinase 4 (Mus musculus), sequence (P30285 whole entry, looked up): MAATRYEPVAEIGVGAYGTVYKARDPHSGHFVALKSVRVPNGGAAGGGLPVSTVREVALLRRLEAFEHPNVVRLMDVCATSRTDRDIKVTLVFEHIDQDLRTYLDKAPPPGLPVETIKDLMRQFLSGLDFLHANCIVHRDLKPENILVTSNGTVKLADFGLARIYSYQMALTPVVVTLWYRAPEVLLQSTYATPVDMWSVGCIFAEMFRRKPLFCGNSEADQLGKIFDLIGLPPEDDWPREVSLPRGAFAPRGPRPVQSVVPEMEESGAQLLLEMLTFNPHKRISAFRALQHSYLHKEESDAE
Protein cereblon/Cyclin-dependent kinase 4 (Mus musculus), sequence (Q8C7D2 whole entry, looked up): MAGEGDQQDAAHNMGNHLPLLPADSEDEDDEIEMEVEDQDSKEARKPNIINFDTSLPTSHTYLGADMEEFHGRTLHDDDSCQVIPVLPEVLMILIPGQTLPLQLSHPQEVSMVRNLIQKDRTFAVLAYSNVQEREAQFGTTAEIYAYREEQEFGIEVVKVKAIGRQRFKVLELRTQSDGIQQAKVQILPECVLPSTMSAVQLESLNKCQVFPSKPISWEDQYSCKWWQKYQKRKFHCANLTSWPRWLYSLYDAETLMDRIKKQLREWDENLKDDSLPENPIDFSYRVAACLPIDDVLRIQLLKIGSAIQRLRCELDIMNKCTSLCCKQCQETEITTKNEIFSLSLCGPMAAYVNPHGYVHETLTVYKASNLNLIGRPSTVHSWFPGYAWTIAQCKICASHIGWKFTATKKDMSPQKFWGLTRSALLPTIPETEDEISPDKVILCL

Consider `CN(C)C(=O)c1cc2cnc(Nc3ccc(C(=O)NCCCCCCNc4cccc5c4C(=O)N(C4CCC(=O)NC4=O)C5=O)cc3)nc2n1C1CCCC1` (centres undefined), for which the inhibition result in assay [1] was “Active”. In addition, in assay [2], the result was inactive. Further, the Activity was 0.081% in assay [3] and 19.56% in assay [4].
